The list is not random: actives were taken first. Their share in the collection is about 3.7%.
aDG glyco act = activators of alpha-DG glycosylation, primary screen, uHTS, Pro5-aDG cells, AlphaScreen. activation, % at 10 µM. 360,000 compounds, 0.22% hits. alpha-DG glycosylation AlphaScreen (IIH6); 0% Pro5, 100% B10-LARGE cell signal. AID 624168, 2012;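 active = activation of at least 8% versus controls, or a plate z-score of at least 8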;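 also: Pro5 are CHO cells carrying HIG-tagged alpha-DG that lacks glycosylation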
procasp3 activ = activators of human procaspase-3 D3A mutant, primary screen, biochemical, absorbance, PC-3 D3A mutant, single concentration. Caspase-3 (Homo sapiens), P42574. recombinant procaspase-3 D3A, Ac-DEVD-pNA absorbance 405 nm. activation, % at 8.5 µM. 330,000 compounds, 0.11% hits. AID 463141, 2010;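 active = activation above the mean of all tested compounds plus 3 SD, cut at about 21% in these data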;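 also: 0% = DMSO alone and 100% = DMSO wells spiked with extra 5 µM PC-3 D3A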
Target sequence (P42574 whole entry D9A/D28A/D175A): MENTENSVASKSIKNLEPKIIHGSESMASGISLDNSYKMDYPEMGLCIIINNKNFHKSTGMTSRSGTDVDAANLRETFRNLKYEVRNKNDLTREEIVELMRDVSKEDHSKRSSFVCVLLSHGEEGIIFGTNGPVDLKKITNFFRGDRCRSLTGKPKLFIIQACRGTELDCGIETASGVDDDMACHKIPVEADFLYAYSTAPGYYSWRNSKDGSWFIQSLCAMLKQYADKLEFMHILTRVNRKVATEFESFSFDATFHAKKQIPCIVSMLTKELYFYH
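System: Procaspase-3 D3A mutant. Medium: Zinc-free 300 mM NaCl, 50 mM HEPES, 0.01% Triton X-100. Schedule: 1 h preincubation plus 2 h reaction at 25 °C. Measured by: 405 nm absorbance of p-nitroaniline, reads at 0 and 120 min. Read-out: percent activation relative to control range.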
procasp7 counter = procaspase-7 activators, primary screen, counter-screen for procaspase-3 activator project, biochemical, absorbance, HTS, human. Caspase-7 (Homo sapiens), P55210. recombinant procaspase-7, Ac-DEVD-pNA absorbance 405 nm; D23A/D198A/D206A triple mutant, cannot self-cleave; scale: DMSO 0, 5 µM enzyme 100. activation, % at 8.5 µM. 330,000 compounds, 0.093% hits. AID 463210, 2010;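 active = percent activation above the screen-wide mean plus 3 SD, cut at about 25% in these data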
Target sequence (P55210 whole entry D23A/D198A/D206A): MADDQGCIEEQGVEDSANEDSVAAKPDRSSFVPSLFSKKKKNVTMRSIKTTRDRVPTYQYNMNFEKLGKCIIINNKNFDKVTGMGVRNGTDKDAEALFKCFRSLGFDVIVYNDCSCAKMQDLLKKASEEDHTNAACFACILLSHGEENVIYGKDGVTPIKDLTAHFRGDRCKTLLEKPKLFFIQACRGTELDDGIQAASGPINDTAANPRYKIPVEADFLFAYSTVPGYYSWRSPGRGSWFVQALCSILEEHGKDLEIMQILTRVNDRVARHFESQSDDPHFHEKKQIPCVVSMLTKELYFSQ
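buffer or medium = Zinc-free HEPES/NaCl buffer, pH 7.4 | material = Procaspase-7 triple mutant (PC-7 D3A) | input = 2 µM procaspase-7 mutant as dispensed | signal = Epi-absorbance of released pNA at 405 nm, two timepoints | timing = 1 h preincubation, 2 h reaction | replicates = singlicate compound testing | evaluation = % activation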
NR3A LBD binder = binders of NR3A ligand-binding domain, primary screen, biophysical, differential scanning fluorimetry, uHTS; Tm shift relative to glycine control, % at 25 µM; 340,000 compounds, 2.5% hits; AID 1259313, 2017; NR3A LBD differential scanning fluorimetry, Tm shift; 0% = protein alone, 100% = glycine-bound protein;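 active = melting temperature shift of at least 10% of the positive control shift, at one fixed dose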
MPTP block = mitochondrial permeability transition pore inhibitors, primary screen, biochemical, isolated mouse mitochondria, absorbance; inhibition, % at 10 µM; 360,000 compounds, 1.4% hits; Ca2+ swelling absorbance, 30 min;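 active = inhibition of 50% or more, scaled per plate between neutral and stimulator controls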;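 also: 0% = DMSO wells given calcium and 100% = 1 mM EGTA wells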
MPTP counter = fluorescence retest of MPTP screen hits in isolated mitochondria, single concentration; shares compounds with MPTP block; membrane potential, Rhodamine 123 fluorescence; inhibition, % at 10 µM; 5,000 compounds, 78% hits; in the data active = inhibition above about 22%;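 also: 0% = DMSO vehicle and 100% = positive control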
MPTP swell DR = mitochondrial permeability transition pore inhibitors, dose response, biochemical, absorbance, uHTS hits. IC50, µM. AID 651561, 2012. shares compounds with MPTP block. isolated mitochondria swelling. 780 compounds, 58% hits; in the data active = IC50 below about 20 µM
MPTP counter DR = fluorescent counter-screen in isolated mitochondria, dose response, counter-screen for MPTP inhibitor project, biochemical, fluorescence, uHTS hits; isolated mitochondria counterscreen, fluorescence read-out; 780 compounds, 49% hits; AID 651564, 2012; shares compounds with MPTP block; IC50, µM; in the data active = IC50 below about 80 µM
Active calls of the source: *; i = inactive; x = no result given.

SMILES | aDG glyco act | procasp3 activ | procasp7 counter | NR3A LBD binder | MPTP block | MPTP counter | others
COC(=O)c1sc2nc(-c3ccccc3)nc(N3CCN(C)CC3)c2c1C | 0 | x | x | 3 | 76* | -10 | MPTP swell DR=9.8*;MPTP counter DR=>80
COc1ccc(CCNC(=O)C2CCN(Cc3nc(-c4ccccc4C)oc3C)CC2)cc1OC | 0 | 2 | -2 | 0 | 82* | 10 | MPTP swell DR=9.7*;MPTP counter DR=23*
CCC(CC)C(=O)N(C)c1c(C)nc2c(OCc3ccc(OC(F)F)cc3)cccn12 | 0 | x | x | x | 1 | x
O=C(OCC(=O)N1CCOCC1)c1ccc2ccccc2c1O | 0 | 3 | -1 | 0 | -2 | x
O=C(NC(=S)Nc1nc(-c2ccc(Cl)cc2)cs1)c1cccs1 | 0 | 3 | -2 | -8 | 2 | x
O=C(NCCc1ccc(Cl)cc1)Nc1ccc(F)cc1 | 0 | 2 | 1 | 4 | 1 | x
CC(=O)Nc1ccc(C(=O)N2CCCCC2c2cc(C(=O)N3CCOCC3)no2)cc1 (stereo unspecified) | 0 | x | x | x | -1 | x
CC(C)(C)c1ccc(S(=O)(=O)Nc2ccc(Cc3ccncc3)cc2)cc1 | 2 | -12 | 8 | -24 | 73* | 74*
CCCCCCCCSc1nnc(CSc2nc3nc(C)cc(C)n3n2)o1 | 1 | 0 | -4 | -1 | 87* | -2 | MPTP swell DR=i;MPTP counter DR=50*
COc1ccccc1-c1noc2c1C(=O)N(Cc1cn(-c3ccccc3)nn1)CC2 | 0 | x | x | x | -1 | x
CCCCCCCCNc1ncnc2ccccc12 | 4 | -3 | 3 | -40 | 103* | 87*
Cc1c(S(=O)(=O)NC2CCCCCC2)c(=O)n(C)c(=O)n1C | 0 | 4 | 7 | 3 | -1 | x
O=C1CC2C(CCC23OCCO3)c2ccc3ccccc3c21 (stereo unspecified) | 0 | x | x | -3 | 0 | x
CCOC(=O)N1CCc2c(sc3nc(SC(C)C)n(N)c(=O)c23)C1 | 2 | 6 | 3 | -4 | 62* | 25*
COc1ccc(/C=C2/SC(=S)N(CCC(=O)O)C2=O)cc1 | 0 | -6 | -27 | 0 | 1 | x
Cc1ccc(S(=O)(=O)N2CCN(C(=O)COC(=O)c3ccc([N+](=O)[O-])o3)CC2)c(C)c1 | 0 | 5 | 9 | -2 | -1 | x
O=C(Nc1cccc(Cl)c1)c1ccc(F)c(S(=O)(=O)NCc2cccs2)c1 | 1 | 0 | 0 | 13* | 77* | 84*
CC(NC(=O)Nc1cccc([N+](=O)[O-])c1)(C(F)(F)F)C(F)(F)F | 1 | -7 | 3 | -4 | 106* | 102*
CCOC(=O)Cc1nnc2c(Nc3ccc(Cl)cc3)nc3nonc3n12 | 0 | 0 | -8 | -6 | 94* | 87*
Cc1ccc2nc(NC(=O)c3cccs3)sc2c1 | 0 | 3 | -9 | 6 | -2 | x
COc1ccc(-c2cc(C(F)(F)F)nc(SCCC(=O)NCc3ccccc3)n2)cc1 | 0 | 3 | 1 | -2 | 60* | 2 | MPTP swell DR=>100;MPTP counter DR=>80
CC[n+]1c(/C=C/c2ccc(OC)c(OC)c2)ccc2ccccc21 | 0 | -12 | -4 | 1 | 0 | x
CC(=O)c1ccc(N(CC(=O)NC2CCS(=O)(=O)C2)S(=O)(=O)c2ccc(Cl)cc2)cc1 (stereo unspecified) | 0 | 5 | 1 | 1 | 0 | x
Cc1ccc(-n2cc3c(-c4cccc(Br)c4)nnc(C)c3n2)cc1 | 0 | -2 | -6 | -6 | 54* | 2 | MPTP swell DR=i;MPTP counter DR=29*
Clc1ccc(CNCCC2=CCCCC2)cc1 | 0 | 0 | 17 | 0 | 70* | -7 | MPTP swell DR=13*;MPTP counter DR=>80
SMILES | aDG glyco act | procasp3 activ | procasp7 counter | NR3A LBD binder | MPTP block | MPTP counter | others
COC(=O)[C@]12CCCCC=C1N(Cc1ccc3c(c1)OCO3)C(=O)[C@H](CC(=O)NCC1CCCCC1)C2 | 0 | x | x | x | 0 | x
Cc1cccc2c1-c1sc(C(=O)Nc3cccc([N+](=O)[O-])c3C)cc1CO2 | 0 | 5 | 19 | 5 | 75* | 68*
N#Cc1ccc(C=NN2CCCCCC2)cc1 | 0 | x | x | 2 | -1 | x
Cc1ccc2c(c1)S(=O)(=O)c1ccc3ccccc3c1N2 | 0 | x | x | 9 | 5 | x
COC(=O)c1ccc2c(c1)C(C)(C)C(/C=C/c1ccccc1O)=[N+]2C | 0 | -14 | 3 | 2 | 75* | -22
COc1cc(NS(=O)(=O)c2ccc(NC(=S)NC(=O)c3cccs3)cc2)nc(OC)n1 | 0 | -10 | -20 | -3 | -3 | x
Cc1ccc(Sc2cc(NCCCO)c([N+](=O)[O-])c3nonc23)cc1 | 0 | -1 | 3 | -1 | 72* | 34*
CCC1SC(=NC(=O)c2ccc(Cl)c(Cl)c2)NC1=O (stereo unspecified) | 0 | 1 | 5 | -1 | 76* | 100*
S=C(NCc1ccc(Cl)cc1)NC1CCN(Cc2ccccc2)CC1 | 4 | 0 | -1 | -1 | 71* | 24*
COc1cc(NC(=S)Nc2ccc(OC(F)F)cc2)cc(OC)c1 | 0 | -13 | -8 | -26 | 80* | 76*
COCOc1cccc(CN2CCC2(C)C(=O)Nc2cc(OC)ccc2OC)c1 (stereo unspecified) | 0 | x | x | x | -1 | x
Nc1nc(NC(=O)c2ccc(Cl)cc2)nn1-c1ccccc1 | 0 | -2 | 5 | -1 | 81* | 35*
CCCCOCCCNC(=O)C[C@@H]1C[C@@]2(C(=O)OCC)CCC=C2N(Cc2ccc3c(c2)OCO3)C1=O | 0 | x | x | x | -1 | x
COc1cccc(CNCCc2c[nH]c3ccccc23)c1OCc1ccccc1 | 2 | 2 | -5 | -2 | 85* | 60*
Cc1cccc(NC(=S)NCC(C)CSc2ccc(Cl)cc2)c1 (stereo unspecified) | 1 | -4 | -4 | 9 | 89* | 94*
CN1CCN(c2nc(-c3ccccc3)nc(-c3ccccc3)c2C#N)CC1 | 0 | -1 | 2 | 1 | 69* | -5 | MPTP swell DR=17*;MPTP counter DR=>80
OCCSc1nc(-c2ccccc2)nc2ccc(F)cc12 | 0 | -1 | -2 | -8 | 4 | x
CCC12CCC3c4ccc(O)cc4CCC3C1CC(O)C2O (stereo unspecified) | 0 | x | x | -1 | 0 | x
NS(=O)(=O)c1ccc(CCNc2ncnc3sccc23)cc1 | 1 | 1 | -10 | 19* | 74* | 81*
Fc1ccc(Nc2nc(NCc3ccco3)c3ccccc3n2)cc1 | 1 | 10 | -1 | 10* | 86* | 82*

Assay outcomes deposited in PubChem by several laboratories.
